Source: PubChem BioAssay
ANO1 activ – activators or potentiators of mouse TMEM16A chloride channel; Q8BHY3; HEK293 TMEM16A/YFP-H148Q/I152L, iodide quench fluorescence; hits give low values; B-score at 10 µM; 340,000 compounds, 0.3% hits; AID 623877;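 active = fluorescence-ratio B-score plate-corrected deviation score at least 3 library SD below zero, with starting fluorescence score within 5 deviations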;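 also: channel opened by trigger with iodide after compound preincubation; score built on the fluorescence ratio of max minus min over baseline; more negative score means more quench and so TMEM16A activation or potentiation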
MC4R antag cAMP – antagonists of human melanocortin 4 receptor (MC4R) | AID 540295 | MC4R-expressing cells, MTII-stimulated cAMP, LANCE TR-FRET | P32245 | 360,000 compounds, 0.48% hits | inhibition, % at 6.5 µM;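 active = inhibition above its plate's cutoff, the mean of tested wells on that plate plus 3 SD, cut at about 29% in these data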
Target sequence (P32245 whole entry, looked up): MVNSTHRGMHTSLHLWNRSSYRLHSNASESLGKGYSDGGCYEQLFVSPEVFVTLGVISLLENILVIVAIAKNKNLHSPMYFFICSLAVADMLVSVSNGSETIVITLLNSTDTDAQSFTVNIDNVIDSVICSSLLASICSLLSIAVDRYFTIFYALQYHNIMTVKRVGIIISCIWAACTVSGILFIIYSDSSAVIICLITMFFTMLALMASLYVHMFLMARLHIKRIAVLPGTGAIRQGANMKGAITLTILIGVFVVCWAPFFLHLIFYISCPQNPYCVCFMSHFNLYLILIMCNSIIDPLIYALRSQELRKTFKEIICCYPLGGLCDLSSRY
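System: U2OS cells stably expressing human melanocortin 4 receptor (MC4R). Reagent: Melanotan II challenge after compound preincubation. Doses: 6.5 µM. Times: 30-min compound, 1-h challenge, 1-h detection, room temperature. Measured by: TR-FRET with Eu-cAMP and labeled anti-cAMP, 671 nm. Replicates: singlicate.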
MC4R barr agon – human MC4R agonism via beta-arrestin; U2OS MC4R beta-arrestin complementation, luminescence; percent of melanotan II response, DMSO zero; 360,000 compounds, 0.98% hits; P32245; activation, % at 8.9 µM; AID 540308;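 active = activation above a per-plate cutoff, the mean activation of sample wells on that plate plus 3 SD, cut at about 8% in these data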
CSC inhib – blocks cancer stem cells; AID 2717; inhibition, % at 7.5 µM; 300,000 compounds, 1.1% hits; cancer stem cell-like cells viability, luminescence; in the data active = inhibition above about 75%; tested in HMLE shEcad cells
ANO1 block – mouse TMEM16A channel inhibition, primary screen. HEK293 TMEM16A/YFP iodide influx fluorescence, ionomycin. normalized B-score (activity score, 25-100; higher = stronger inhibition) at 10 µM. 310,000 compounds, 1.2% hits;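 active = ratio plate-corrected score three or more library SD toward inhibition, starting fluorescence score within five deviations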;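 also: score derived from kinetic fluorescence span divided by baseline fluorescence per well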
Beta apoptosis – blocks beta cell apoptosis | INS-1E cytokine-induced death, ATP luminescence, 48 h; percent of positive-control rescue, neutral wells zero | protection from apoptosis, % (concentration not given with the values) | 300,000 compounds, 0.8% hits;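 active = Every replicate reaches about 75%, or at least half do and their mean reaches it too, limit read from the data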;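 also: higher means more ATP so stronger rescue from cytokine killing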
Large screens that a line does not name were inactive. Sampled rows, rich in hits. Any-hit rate of the full collection: about 3.8%.

O=C(NNc1ccnc2cc(Cl)ccc12)C1CCCCC1	Beta apoptosis 127
Cc1ccc(NC(=S)c2nc3ccccc3s2)cc1	none
O=S(=O)(Nc1ccc(Cc2ccncc2)cc1)c1ccc(Cl)c(Cl)c1	none (no result: CSC inhib)
CCCN(CC(=O)Nc1ccc(C(N)=O)cc1)CC(=O)Nc1ccc(F)c(F)c1F	none
CC(C)(C)c1ccc(S(=O)(=O)N2CCN(Cc3cc4c(cc3O)OCO4)CC2)cc1	none (no result: CSC inhib, ANO1 block)
Cc1ccc(Oc2nc(-c3ccccc3)ncc2S(C)(=O)=O)cc1	MC4R barr agon 8.4
N#CC(C#N)=C1C=CC=CN1/C(=C\c1ccco1)C(=O)c1ccc(Br)cc1	Beta apoptosis 101
S=C(Nc1ccccc1)Nc1nc2ccccc2n1CCOc1ccc(Br)cc1	CSC inhib 107
CCOCCOC(=O)c1[nH]c2c(c1C)C(=O)CC(c1ccc(OC)c(OC)c1)C2 (stereo unspecified)	none
Cc1cccc(N=C2CCCC2C(=O)Nc2cccc(C)c2C)c1C (stereo unspecified)	none (no result: CSC inhib, ANO1 block, Beta apoptosis)
Cc1nc2c(-c3ccc(Cl)cc3)c(C)[nH]n2c(=O)c1Cc1ccccc1	Beta apoptosis 98
COc1ccc(-c2nc(N)ncc2-c2ccccc2)c(O)c1	none
COc1ccccc1NS(=O)(=O)c1ccc(C)c(C(=O)NCC2(N(C)C)CCCCC2)c1	none (no result: ANO1 block)
CCOC(=O)c1cc(-c2ccccc2)n(Cc2cc(CC)no2)n1	none
CCc1ccccc1NC(=O)c1cc(S(=O)(=O)N2CCc3ccccc32)cn1C	none (no result: CSC inhib)
CCCc1nnc(NC(=O)CCC(=O)NC2CCCCCC2)s1	none
CCc1nc2ccc(C(=O)NCc3ccc4c(c3)OCO4)cn2c1N(C)C(=O)Cc1ccccc1	none (no result: ANO1 activ, CSC inhib, ANO1 block, Beta apoptosis)
C/C(=N\NC(=O)COc1ccccc1)c1cccs1	none
C/C(=N\Nc1cc(-c2ccccc2)nc(-c2ccc(Br)cc2)n1)c1cccc(N)c1	none
C[N+](C)(C)CCOC(N)=O	ANO1 activ -5.7
CCOC(=O)c1c(C)[nH]c(C(=O)COC(=O)c2oc3ccccc3c2C)c1C	MC4R barr agon 8.3
O=C(NCc1cccc(Cl)c1)C1Cc2c(-c3ccc(Cl)cc3)ccnc2O1 (stereo unspecified)	none (no result: ANO1 activ, CSC inhib, ANO1 block, Beta apoptosis)
CN(c1ccccc1)c1ccc(/C=C/[N+](=O)[O-])cc1	Beta apoptosis 89
O=C(NC1CCCCC1)c1sc(=S)n2c1[nH]c(=O)c1ccccc12	ANO1 block 100
Cc1ccc2c(c1)Sc1c(ccc3ccccc13)N2	Beta apoptosis 104
CCCCCCN1C[C@H](O)[C@@H](n2cc(C3CC3)nn2)C[C@@H]1c1ccc(OC)cc1	none (no result: ANO1 activ, CSC inhib, ANO1 block, Beta apoptosis)
COC(=O)c1ccc(/C(O)=C(\C#N)c2nc3ccccc3s2)cc1	ANO1 block 25
Cc1ccsc1/C=C/c1ccc2cccc(O)c2n1	CSC inhib 92
c1csc(-c2csc3ncnc(NCCCN4CCOCC4)c23)c1	Beta apoptosis 76
CN(/N=C/c1ccc(O)cc1O)c1nc(-c2ccccc2)cc(-c2ccccc2)n1	CSC inhib 89
CC1=CC(=O)C2(C)C(C)=C(C)C12C (stereo unspecified)	none (no result: ANO1 activ, CSC inhib, ANO1 block, Beta apoptosis)
C#CCOCCOCCOCCNc1nc(N2CCN(C(=O)CCCCCCCCCCNC(=O)[C@H](CCCCN)n3cc(CCCC(=O)O)nn3)CC2)nc(N2CCN(C(=O)CCCCCCCCCCNC(=O)[C@H](CCCCN)n3cc(CCCC(=O)O)nn3)CC2)n1	none
CN(C)c1ncnc2c1ncn2[C@H]1CN(Cc2cccnc2)C[C@@H](CO)O1	none (no result: ANO1 activ, CSC inhib, ANO1 block, Beta apoptosis)
COc1cc(/C=C2\SC(=O)N(c3cccc(Cl)c3)C2=O)cc([N+](=O)[O-])c1O	ANO1 activ -5.6 (no result: CSC inhib, ANO1 block, Beta apoptosis)
CC(=O)n1cc(N(C(=O)CCl)c2ccc([N+](=O)[O-])cc2)c2ccccc21	MC4R antag cAMP 32
C/C(=N\NC(=O)C1CC1c1ccccc1)c1cccc([N+](=O)[O-])c1 (stereo unspecified)	ANO1 block 25
O=C(OCn1ncc(Cl)c(Cl)c1=O)c1ccc(C(F)(F)F)cc1	MC4R antag cAMP 33 (no result: CSC inhib, ANO1 block, Beta apoptosis)
COc1ccc(C(=O)O)cc1S(=O)(=O)N1CCSCC1	none (no result: CSC inhib, Beta apoptosis)
COCCNC(=O)C1(C)CCN(C(=O)Cc2ccc(OC)c(OC)c2)C1 (stereo unspecified)	none (no result: ANO1 activ, CSC inhib, ANO1 block, Beta apoptosis)
COC(=O)C(CC(=O)c1ccccc1)CC(=O)c1ccccc1	none
CC(=O)NC(c1ccccc1)c1c(O)ccc2ccccc12 (stereo unspecified)	ANO1 activ -6.5
COc1ccc(C=NNc2nc3ccccc3s2)cc1	MC4R barr agon 9.1 (no result: CSC inhib, ANO1 block, Beta apoptosis)
O=C(c1cc(COc2ccc(-n3cncn3)cc2)on1)N1CCCC1	none
O=C(COC(=O)c1cc(S(=O)(=O)N2CCCC2)ccc1O)Nc1ccc(SC(F)F)cc1	ANO1 activ -26.2 (no result: CSC inhib, ANO1 block, Beta apoptosis)
Cn1c(=O)c2cc(NC(=S)NC3CCCCC3)ccc2n1-c1ccccc1	none (no result: ANO1 activ, CSC inhib, ANO1 block, Beta apoptosis)
O=C(NCC(c1ccco1)N1CCCC1)c1ccc(Cl)c(S(=O)(=O)N2CCc3ccccc32)c1 (stereo unspecified)	Beta apoptosis 74.9 (no result: CSC inhib, ANO1 block)
CCC(CC)CN1C(N(C)C)=NC[C@@H]1CC(C)C	none
CCOC(=O)C1=CC[C@H]2c3c(c4ccccc4n3C)C(=O)C1N2Cc1ccccc1	none (no result: CSC inhib, ANO1 block)
COc1cc(/C=C/c2ccc3cccc(O)c3n2)c(Br)cc1O	CSC inhib 96
CCCCn1c(N)c(N(CCC(C)C)C(=O)c2ccc(N3CCCC3=O)cc2)c(=O)[nH]c1=O	none
